These results are taken from ChEMBL document CHEMBL3525986, “Nicotinamide N-oxidation by CYP2E1 in human liver microsomes” (Drug Metab Dispos, 2013).

Each structure is given as a SMILES string.

Assay type in all cases: ADME
In data set [1] the target is T1, Cytochrome P450 2B6 (Homo sapiens, UniProt P20813).
T1 sequence (P20813 whole entry): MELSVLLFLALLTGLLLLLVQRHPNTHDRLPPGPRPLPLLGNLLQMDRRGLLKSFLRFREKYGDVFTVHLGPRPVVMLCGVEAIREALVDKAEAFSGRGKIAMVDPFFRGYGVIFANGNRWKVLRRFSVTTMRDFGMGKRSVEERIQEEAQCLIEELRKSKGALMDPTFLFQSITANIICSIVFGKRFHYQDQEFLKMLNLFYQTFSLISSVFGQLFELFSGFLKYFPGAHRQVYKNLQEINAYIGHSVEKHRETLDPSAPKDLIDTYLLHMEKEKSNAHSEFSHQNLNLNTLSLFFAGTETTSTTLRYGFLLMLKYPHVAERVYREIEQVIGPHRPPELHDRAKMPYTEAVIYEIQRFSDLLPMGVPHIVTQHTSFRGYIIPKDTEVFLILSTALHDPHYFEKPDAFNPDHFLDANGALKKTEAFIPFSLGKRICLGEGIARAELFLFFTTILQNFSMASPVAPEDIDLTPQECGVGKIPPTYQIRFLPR
Description: Drug metabolism in human liver microsomes assessed as CYP2B6-mediated nicotinamide N-oxide formation by HPLC analysis. (In general: Liver microsomes are a subcellular fraction often used to study metabolism.)

In data set [2] the target is T2, Cytochrome P450 2E1 (Homo sapiens, UniProt P05181). Description: Drug metabolism in human liver microsomes assessed as chlorzoxazone-mediated reduction of CYP2E1-mediated nicotinamide N-oxide formation at 2 mM by HPLC analysis relative to control. The note with it: 2000 µM. The method, boiled down: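 Human liver microsomes (1 mg/ml, 1mM NADPH, pH 7.4) were incubated with 2 mM NAM plus 100 μM chlorzoxazone (final 1% acetonitrile) for 30 min at 37°C. Methanol quench, then HILIC HPLC, UV 254 nm. Compared against solvent control; triplicates, t-test.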
T2 sequence (P05181 whole entry): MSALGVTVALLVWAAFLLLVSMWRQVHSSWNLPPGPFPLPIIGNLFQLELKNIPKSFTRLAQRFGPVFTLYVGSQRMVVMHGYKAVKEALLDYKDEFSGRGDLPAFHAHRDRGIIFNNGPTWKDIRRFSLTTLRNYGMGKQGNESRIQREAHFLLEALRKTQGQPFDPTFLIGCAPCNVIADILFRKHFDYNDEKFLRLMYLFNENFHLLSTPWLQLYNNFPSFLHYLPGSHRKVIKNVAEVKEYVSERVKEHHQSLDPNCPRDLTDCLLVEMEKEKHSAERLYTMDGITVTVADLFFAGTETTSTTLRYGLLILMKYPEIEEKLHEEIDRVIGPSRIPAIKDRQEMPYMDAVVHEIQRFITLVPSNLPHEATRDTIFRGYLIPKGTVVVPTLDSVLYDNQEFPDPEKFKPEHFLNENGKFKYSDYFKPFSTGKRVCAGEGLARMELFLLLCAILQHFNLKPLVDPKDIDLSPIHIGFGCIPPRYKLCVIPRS

The target in data set [3] is T3, Flavin-containing monooxygenase 3 (Homo sapiens, UniProt P31513).
T3 sequence (P31513 whole entry): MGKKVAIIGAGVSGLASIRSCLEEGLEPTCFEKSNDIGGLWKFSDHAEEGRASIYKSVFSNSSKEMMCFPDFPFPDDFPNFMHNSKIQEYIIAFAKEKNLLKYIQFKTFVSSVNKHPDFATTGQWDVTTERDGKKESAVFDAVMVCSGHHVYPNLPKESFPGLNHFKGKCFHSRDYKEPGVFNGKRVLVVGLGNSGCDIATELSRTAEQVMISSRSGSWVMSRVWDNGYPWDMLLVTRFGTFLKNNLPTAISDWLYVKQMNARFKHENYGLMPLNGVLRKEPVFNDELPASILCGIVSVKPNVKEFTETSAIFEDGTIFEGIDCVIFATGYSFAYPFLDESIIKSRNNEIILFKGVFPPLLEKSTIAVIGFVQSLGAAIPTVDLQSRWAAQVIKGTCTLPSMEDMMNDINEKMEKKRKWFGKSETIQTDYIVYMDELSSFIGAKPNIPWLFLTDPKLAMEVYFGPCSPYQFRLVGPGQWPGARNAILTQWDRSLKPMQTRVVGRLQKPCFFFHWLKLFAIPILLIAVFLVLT
Description: Drug metabolism in insect microsomes assessed as FMO3 (unknown origin)-mediated nicotinamide N-oxide formation after 30 mins by HPLC analysis. To be noted: 0.5 h.

Data set [4] addresses T2, Cytochrome P450 2E1. In words: Drug metabolism in human liver microsomes assessed as diethyldithiocarbamate-mediated reduction of CYP2E1-mediated nicotinamide N-oxide formation at 2 mM by HPLC analysis relative to control. To be noted: 2000 µM. The essentials:
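Microsomes (1 mg/ml HLM, 1mM NADPH, pH 7.4) were preincubated 30 min with 100 μM diethyldithiocarbamate (final 0.1% methanol). Then 2 mM NAM was added for 30 min at 37°C. N-oxide was quantified by HILIC HPLC at 254 nm versus control. Triplicate means, t-test.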

For data set [5], the target named is T2, Cytochrome P450 2E1. Description: Drug metabolism in human liver microsomes assessed as CYP2E1-mediated nicotinamide N-oxide formation preincubated for 5 mins at 45 degC after 30 mins by HPLC analysis in absence of NADPH. To be noted: 0.5 h. The essentials: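 Before assay, HLM were heated 5 min at 45°C with or without NADPH. Incubation then ran with 2 mM NAM for 30 min in pH 7.4 phosphate buffer. NAM N-oxide was quantified by HILIC HPLC (UV 254 nm) from a standard curve. Triplicate determinations, t-test.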

For data set [6], the target named is T2, Cytochrome P450 2E1. Description: Drug metabolism in human liver microsomes assessed as antibody-mediated reduction in CYP2E1-mediated nicotinamide N-oxide formation at 2 mM by HPLC analysis relative to control. On the set-up: scale not given: the % may be the effect or the level left. To be noted: 2000 µM. The method, boiled down: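 HLM (1 mg/ml, pH 7.4 phosphate, 1mM NADPH) were preincubated 5 min at 37°C with 15 microgram anti-CYP2E1 or control mouse antibody. Control antibody was dialysed against Tris to remove azide. Then 2 mM NAM was added for 30 min. HPLC-UV 254 nm quantitation was expressed against the control antibody. Triplicates.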

The target of data set [7] is T2, Cytochrome P450 2E1. In words: Drug metabolism in human liver microsomes assessed as CYP2E1-mediated nicotinamide N-oxide formation at 3 mM after 30 mins by HPLC analysis. To be noted: 0.5 h, 3000 µM. The essentials: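 Pooled human liver microsomes at 1 mg/ml in 0.1 M NaH2PO4, pH 7.4, with 1mM NADPH were preincubated 2 min at 37°C. NAM was added at varied concentrations and run 30 min, then stopped with ice-cold methanol. N-oxide was measured by HILIC HPLC with UV at 254 nm against a standard curve. Km and Vmax came from a Michaelis-Menten nonlinear fit. Triplicates.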

The target in data set [8] is T4, Cytochrome P450 2A6 (Homo sapiens, UniProt P11509).
T4 sequence (P11509 whole entry): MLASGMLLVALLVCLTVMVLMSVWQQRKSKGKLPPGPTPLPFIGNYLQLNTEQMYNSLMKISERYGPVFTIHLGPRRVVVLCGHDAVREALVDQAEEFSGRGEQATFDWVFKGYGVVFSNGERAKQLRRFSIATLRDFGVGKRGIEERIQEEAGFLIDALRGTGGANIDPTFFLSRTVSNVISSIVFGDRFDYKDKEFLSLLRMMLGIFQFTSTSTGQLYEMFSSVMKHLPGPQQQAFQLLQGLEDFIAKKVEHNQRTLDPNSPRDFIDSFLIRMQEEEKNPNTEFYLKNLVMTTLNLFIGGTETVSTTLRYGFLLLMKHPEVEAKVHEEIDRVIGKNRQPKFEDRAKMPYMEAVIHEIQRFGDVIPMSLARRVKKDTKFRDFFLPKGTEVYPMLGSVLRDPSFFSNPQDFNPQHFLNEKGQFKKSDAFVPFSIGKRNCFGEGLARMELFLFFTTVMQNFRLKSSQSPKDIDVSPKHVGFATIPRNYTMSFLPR
In words: Drug metabolism in human liver microsomes assessed as CYP2A6-mediated nicotinamide N-oxide formation by HPLC analysis.

In data set [9] the target is T2, Cytochrome P450 2E1. Description: Drug metabolism in insect microsomes assessed as CYP2E1 (unknown origin)-mediated nicotinamide N-oxide formation after 30 mins by HPLC analysis. The note with it: 0.5 h. The method, boiled down: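 Insect cell microsomes overexpressing CYP2E1 were diluted 4-fold with control insect microsomes. Otherwise run as for HLM: pH 7.4 phosphate, 1mM NADPH, 37°C, 30 min, across a range of NAM concentrations. Methanol stop, HILIC HPLC with UV at 254 nm. Triplicates.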

On to `NC(=O)c1cccnc1` [NIACINAMIDE], for which the Drug metabolism result in data set [1] is listed as “metabolite_not_detected”; in data set [3], “metabolite_not_detected”; in [5] it was “metabolite_detected”; in data set [7], “metabolite_detected”; in data set [8], “metabolite_not_detected”; in data set [9], “Dose-dependent effect”. In addition, the “fold change (FC)” value in data set [2] is given as over 5; in data set [4] it was 8. The Activity in [6] is recorded as under 8%.
